In ChEMBL document CHEMBL4825680, “Structure-based discovery of potent and selective small-molecule inhibitors targeting signal transducer and activator of transcription 3 (STAT3)” (Eur J Med Chem, 2021):
pIC50: −log10 of the molar value. The source made the active and inactive calls. The rule behind the calls is not given here.

What was measured:
MGC-803 = test: Antiproliferative activity against human MGC-803 cells; type: functional, cell-based
HCC70 = test: Effect on total STAT3 level in human HCC70 cells at 0.3 to 3 uM measured after 3 hrs by Western blot analysis; type: functional, cell-based; conditions: dose 0.3-3 µM
Method in brief: (§1)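 Breast cancer cells were treated with vehicle (0.1% DMSO) or compound, then lysed in RIPA with PMSF and phosphatase inhibitors. 20–50 μg protein was run on 8 or 12% SDS-PAGE, blotted to PVDF, blocked in 5% BSA, probed with primary antibodies overnight at 4 °C, then HRP secondaries, with ECL detection.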

MDA231-LM2-4175 [1] = test: Effect on total STAT3 level in human MDA231-LM2-4175 cells at 0.3 to 3 uM measured after 3 hrs by Western blot analysis; type: functional, cell-based; conditions: dose 0.3-3 µM; method in brief: as §1
[2] = biological target: T1, Signal transducer and activator of transcription 3 (Homo sapiens, UniProt P40763); test: Inhibition of STAT3 phosphorylation at Ser727 residue in human HCC70 cells at 3 uM after 3 hrs by Western blotting analysis; type: cell-based
T1 sequence (P40763 whole entry): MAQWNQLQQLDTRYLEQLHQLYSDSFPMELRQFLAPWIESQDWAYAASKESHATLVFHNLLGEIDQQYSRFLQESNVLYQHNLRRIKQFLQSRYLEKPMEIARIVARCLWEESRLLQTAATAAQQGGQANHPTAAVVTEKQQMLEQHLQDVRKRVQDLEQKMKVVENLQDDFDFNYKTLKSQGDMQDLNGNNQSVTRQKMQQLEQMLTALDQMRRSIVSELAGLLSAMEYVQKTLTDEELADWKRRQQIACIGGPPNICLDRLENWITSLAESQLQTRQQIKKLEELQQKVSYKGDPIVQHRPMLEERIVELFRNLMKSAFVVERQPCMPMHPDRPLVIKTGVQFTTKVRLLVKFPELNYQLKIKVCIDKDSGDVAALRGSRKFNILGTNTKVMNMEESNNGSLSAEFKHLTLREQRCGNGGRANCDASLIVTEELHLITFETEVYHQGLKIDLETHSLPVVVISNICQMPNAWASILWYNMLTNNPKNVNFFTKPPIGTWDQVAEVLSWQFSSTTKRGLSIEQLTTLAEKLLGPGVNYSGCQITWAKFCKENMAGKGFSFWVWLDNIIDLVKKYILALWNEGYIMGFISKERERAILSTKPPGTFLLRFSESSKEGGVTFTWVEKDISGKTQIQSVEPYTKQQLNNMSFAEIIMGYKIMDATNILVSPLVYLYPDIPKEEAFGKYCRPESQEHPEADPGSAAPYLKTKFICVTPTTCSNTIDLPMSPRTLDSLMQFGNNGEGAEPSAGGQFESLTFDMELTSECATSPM

MDA-MB-231 [3] = test: Effect on total STAT1 level in human MDA-MB-231 cells at 0.3 to 3 uM after 3 hrs by Western blotting analysis; type: functional, cell-based; conditions: dose 0.3-3 µM; method in brief: as §1
[4] = biological target: T1, Signal transducer and activator of transcription 3; test: Inhibition of HA-tagged STAT3 dimerization (unknown origin) expressed in HEK293T cells preincubated for 3 hrs followed by IL-3 stimulation by immunoprecipitation analysis; type: cell-based; conditions: dose 1-3 µM
[5] = biological target: T1, Signal transducer and activator of transcription 3; test: Inhibition of Flag-tagged STAT3 dimerization (unknown origin) expressed in HEK293T cells preincubated for 3 hrs followed by IL-3 stimulation by immunoprecipitation analysis; type: cell-based; conditions: dose 1-3 µM
[6] = biological target: T1, Signal transducer and activator of transcription 3; test: Inhibition of STAT3 dependent transcriptional activity (unknown origin) expressed in HEK293T cells at 1 to 3 uM after 24 hrs by Dual-luciferase reporter gene assay; type: cell-based; conditions: dose 1-3 µM
Method in brief: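 HEK-293T cells (2.5×10^4/well) co-transfected with pGL3-STAT3 (seven STAT3 binding-site copies; 50 ng), STAT3C (50 ng) and TK-Renilla (40 ng). After 24 h, treated with vehicle or compound for 24 h. Dual firefly/Renilla luciferase read on a luminometer.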

[7] = biological target: T1, Signal transducer and activator of transcription 3; test: Inhibition of STAT3 in human MDA-MB-468 cells assessed as downregulation of c-Myc expression at 0.3 to 3 uM after 24 hrs by western blot analysis; type: cell-based; conditions: dose 0.3-3 µM
Method in brief: (§2)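 TNBC cells given vehicle (0.1% DMSO) or graded compound levels for 24 h, lysed in RIPA with PMSF and phosphatase inhibitors. BCA-quantified lysate (20–50 µg) run on SDS-PAGE, transferred to PVDF, blocked in 5% BSA. Probed overnight at 4 °C for Bcl-xL, Mcl-1 and c-Myc, with β-actin. HRP secondary, ECL detection. Three independent experiments.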

[8] = biological target: T1, Signal transducer and activator of transcription 3; test: Inhibition of STAT3 in human MDA231-LM2-4175 cells assessed as downregulation of Mcl-1 expression at 0.3 to 3 uM after 24 hrs by western blot analysis; type: cell-based; conditions: dose 0.3-3 µM; method in brief: as §2
MCF7 = test: Antiproliferative activity against human MCF7 cells assessed as reduction in cell viability after 72 hrs by CCK8 assay; type: functional, cell-based; conditions: MCF7, 72 h
Method in brief: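 Cells seeded at 1000–8000 per well were grown overnight, then exposed to 0.1–100 μM compound or 0.1% DMSO vehicle for 72 h. CCK-8 was added for 0.5–4 h at 37 °C and absorbance read at 480 nm. Viability = (OD compound − blank)/(OD vehicle − blank) × 100, with medium as blank. IC50 fitted from three independent experiments.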

MDA-MB-231 [9] = test: Induction of apoptosis in human MDA-MB-231 cells assessed as viable cells at 1 uM after 48 hrs by Annexin-V-FITC/propidium iodide staining based flow cytometric analysis (reference value: 93.4%); type: functional; conditions: read-out: Activity
MDA-MB-231 [10] = test: Induction of apoptosis in human MDA-MB-231 cells assessed as early apoptotic cells at 1 uM after 48 hrs by Annexin-V-FITC/propidium iodide staining based flow cytometric analysis (reference value: 2.98%); type: functional
MDA-MB-231 [11] = test: Induction of apoptosis in human MDA-MB-231 cells assessed as viable cells at 3 uM after 48 hrs by Annexin-V-FITC/propidium iodide staining based flow cytometric analysis (reference value: 93.4%); type: functional; conditions: read-out: Activity
[12] = Induction of apoptosis in human MDA231-LM2-4175 cells assessed as late apoptotic cells at 1 uM after 48 hrs by Annexin-V-FITC/propidium iodide staining based flow cytometric analysis (reference value: 2.60%); type: functional
[13] = Induction of apoptosis in human MDA231-LM2-4175 cells assessed as necrotic cells at 3 uM after 48 hrs by Annexin-V-FITC/propidium iodide staining based flow cytometric analysis (reference value: 0.531%); type: functional
MDA231-LM2-4175 [14] = test: Induction of apoptosis in human MDA231-LM2-4175 cells assessed as increase in caspase-7 cleavage at 1 uM after 48 hrs by Western blot analysis; type: functional, cell-based
Method in brief: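 Breast cancer cells given vehicle (0.1% DMSO) or compound, then lysed in RIPA buffer with PMSF and phosphatase inhibitors. BCA-quantified lysate (20–50 µg) run on 8 or 12% SDS-PAGE and transferred to PVDF. Blocked in 5% BSA, probed overnight at 4 °C for PARP and cleaved caspase-7, HRP secondary, ECL detection. β-actin as loading control.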

[15] = Cmax in Sprague-Dawley rat at 10 mg/kg, po measured up to 24 hrs by LC-MS/MS analysis; type: ADME, organism-based; parameters: route oral, dose 10 mg/kg, time <=24; conditions: in vivo
Method in brief: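 Male SD rats given a single oral dose of 10 mg/kg in DMSO/0.5% HPMC (5/95, v/v). Blood was drawn at 0.25, 0.5, 1, 2, 4, 8 and 24 h, and plasma was analysed by LC-MS/MS on a BEH phenyl column with a formic acid water/acetonitrile mobile phase.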

[16] = Antitumor activity against human MDA231-LM2-4175 cells xenografted in mouse assessed as tumor growth inhibition at 5 mg/kg, iv administered once daily for 20 days; type: functional; conditions: MDA231-LM2-4175, iv, 480 h, time 20 day, read-out: TGI
[17] = Antitumor activity against patient-derived breast cancer cells xenografted in NOD/SCID mouse assessed as tumor growth inhibition at 5 mg/kg, iv administered once daily for 20 days; type: functional; conditions: Homo sapiens, Breast cancer cell line, 480 h, time 20 day, read-out: TGI
Breast cancer cell line = test: Antitumor activity against patient-derived breast cancer cells xenografted in NOD/SCID mouse assessed as reduction in Mcl-1 expression at 5 to 15 mg/kg, iv administered once daily for 20 days by Western blotting analysis; type: functional, organism-based; conditions: Homo sapiens, dose 5-15 mg/kg, time 20.0 day
[18] = Toxicity in NOD/SCID mouse xenografted with patient-derived breast cancer cells assessed as morphological change in spleen at 5 to 15 mg/kg, […] once daily for 20 days by HE staining based assay; type: organism-based; conditions: in vivo, iv, 480 h, dose 5-15 mg/kg, time 20 day
Method in brief: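 Female NOD-SCID mice implanted subcutaneously in the flank with about 2 mm³ TNBC PDX fragments. At about 100 mm³ tumour volume, randomised n=6/group: vehicle (PBS with 15% Cremophor EL), 5 or 15 mg/kg intraperitoneally daily. Killed at day 20; heart, liver, spleen, lung and kidney collected for morphological examination.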

## O=C(Cc1c(-c2ccccc2)nc2ccccn12)Nc1ccc2c(c1)S(=O)(=O)C=C2
MGC-803
  pIC50: 5.80
HCC70
  Activity: inactive
MDA231-LM2-4175 [1]
  Activity: inactive
[2]
  inhibition: inactive
MDA-MB-231 [3]
  Activity: inactive
[4]
  inhibition: Dose-Dependent Effect
[5]
  inhibition: Dose-Dependent Effect
[6]
  inhibition: Active
[7]
  inhibition: Active
[8]
  inhibition: Active
MCF7
  pIC50: 5.14
MDA-MB-231 [9]
  viability at 1 µM: 83.5%
MDA-MB-231 [10]
  Activity: 7.38%
MDA-MB-231 [11]
  viability at 3 µM: 73.9%
[12]
  Activity: 4%
[13]
  Activity: 1.37%
MDA231-LM2-4175 [14]
  Activity: Active
[15]
  Cmax: 23.8 ng/mL
[16]
  inhibition in vivo at 5 mg/kg: 20.1%
[17]
  inhibition in vivo at 5 mg/kg: 32.7%
Breast cancer cell line
  Activity: Active
[18]
  Activity: Non-Toxic
